Measured values from different studies.
Protocols differ between the studies behind these lines.
Target: Serine/threonine-protein kinase/endoribonuclease IRE1 (ERN1, Homo sapiens, UniProt O75460)

SMILES | test | conditions | remaining binding
F[C@@H]1CCN(c2nccc(-c3cnn4ncccc34)n2)C1 | binding | 1 µM | 83%
CS(=O)(=O)N1CCCC(NC(=O)[C@H](CCC2CCCCC2)NC(=O)c2ccc(CNc3ncnc4c3nnn4-c3ccccc3)cc2)C1 (stereo partly drawn) | cell-free assay, competition with immobilised ligand | 0.1 µM | 100%
CC1CCCN1c1nccc(-c2cnn3ncccc23)n1 (stereo not drawn) | binding | 1 µM | 100%
O=C(c1ccc(Nc2ncc(Cl)c(-c3cc4ccccc4s3)n2)cc1)N1CCC(N2CCCC2)CC1 | binding, competition with immobilised ligand | 1 µM | 37%
O=C(Nc1c[nH]nc1C(=O)NC1CCNCC1)c1cc(F)cc(F)c1 | binding, competition with immobilised ligand | 1 µM | 86%
CN(C)c1nccc(-c2cnc3ncccn23)n1 | binding | 1 µM | 60%
COc1ncc2cc3ccccc3nc2c1C#N | cell-free assay, competition with immobilised ligand | 5 µM | 93%
CCN1CCN(Cc2ccc(C(=O)Nc3ccc(C)c(Oc4ccc5c(c4)CC(=O)N5)c3)cc2C(F)(F)F)CC1 | binding, competition with immobilised ligand | 1 µM | 100%
N[C@@H]1CCN(c2nccc(-c3cnn4ncccc34)n2)C1 | binding | 1 µM | 100%
O=C(NCCCN1CCOCC1)c1ccc(Nc2ncc(Cl)c(-c3ccc(Cl)s3)n2)cc1 | binding, competition with immobilised ligand | 1 µM | 27%
O=C(NCc1ncc(C(F)(F)F)cc1Cl)c1ccc2c(c1)C1(CCS(=O)(=O)CC1)[C@@H](C1CC1)N2S(=O)(=O)c1ccc(F)cc1 | cell-free assay, competition with immobilised ligand | 1 µM | 65%
COc1cnc(Nc2cccc(S(N)(=O)=O)c2)nc1N1CCN(c2ccccc2)CC1 | binding, competition with immobilised ligand | 1 µM | 73%
C[C@@H](c1ccc(-n2cnc3c(N)ncnc32)cc1)N1CCc2nn(C)c(Cc3ccccc3)c2C1=O | binding, competition with immobilised ligand | 0.1 µM | 72%
Cc1cc(NC(=O)c2cccc(S(F)(F)(F)(F)F)c2)cc(-n2ccn3nc(-c4cccnc4)cc23)c1 | cell-free assay, competition with immobilised ligand | 1 µM | 99.2%
CN(C)c1nccc(-c2cnn3ncccc23)n1 | binding | 1 µM | 100%
CCOCCn1cc(C(=O)Nc2ccc(-n3nc(-c4cccnc4)cc3C(F)(F)F)cn2)ccc1=O | cell-free assay, competition with immobilised ligand | 1 µM | 87%
Nc1ncc2c(n1)-c1c([nH]c3ccc(C#CC4CC4)cc13)CCCC2 | binding, competition with immobilised ligand | 1 µM | 100%
CN1CCN(c2cnc3c(C4CCN(C(=O)c5ccc(OC(F)(F)F)cc5N)CC4)ncnc3c2)CC1 | cell-free assay, competition with immobilised ligand | 1 µM | 99%
COc1ccnn2ncc(-c3ccnc(N(C)C)n3)c12 | binding | 1 µM | 100%
CNC(=O)Nc1ccc2c(c1)CC[C@@]21OC(=O)N(CC(=O)N(Cc2ccc(F)cc2)[C@@H](C)C(F)(F)F)C1=O | cell-free assay, competition with immobilised ligand | 1 µM | 56%
Cc1cnc(Nc2ccc(C(=O)N3CCC(N4CCCC4)CC3)cc2)nc1-c1cc2ccccc2s1 | binding, competition with immobilised ligand | 1 µM | 24%
